Measured values reported in ChEMBL document CHEMBL1158781, “Indole alkaloids and other constituents of Rauwolfia serpentina” (J Nat Prod, 2005).
Calls of active or inactive are those of the source. No cut-off for these calls is given here.

What was measured:
Homo sapiens = species on record: Homo sapiens; assay: (§1) Inhibition of human recombinant DNA topoisomerase-2
Method in brief: (§2)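 Recombinant human topo II (2 units) relaxing supercoiled pUC19 DNA (0.25 µg). Inhibitor added in 10% DMSO; 30 min at 37 °C. Stopped with sarkosyl loading buffer, run on 1% agarose in TAE, EtBr stain, conversion to relaxed form scored under UV.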

[1] = molecular target: T1, DNA topoisomerase 1 (Homo sapiens) (UniProt P11387); assay: (§3) Inhibition of human recombinant DNA topoisomerase1
T1 sequence (whole entry): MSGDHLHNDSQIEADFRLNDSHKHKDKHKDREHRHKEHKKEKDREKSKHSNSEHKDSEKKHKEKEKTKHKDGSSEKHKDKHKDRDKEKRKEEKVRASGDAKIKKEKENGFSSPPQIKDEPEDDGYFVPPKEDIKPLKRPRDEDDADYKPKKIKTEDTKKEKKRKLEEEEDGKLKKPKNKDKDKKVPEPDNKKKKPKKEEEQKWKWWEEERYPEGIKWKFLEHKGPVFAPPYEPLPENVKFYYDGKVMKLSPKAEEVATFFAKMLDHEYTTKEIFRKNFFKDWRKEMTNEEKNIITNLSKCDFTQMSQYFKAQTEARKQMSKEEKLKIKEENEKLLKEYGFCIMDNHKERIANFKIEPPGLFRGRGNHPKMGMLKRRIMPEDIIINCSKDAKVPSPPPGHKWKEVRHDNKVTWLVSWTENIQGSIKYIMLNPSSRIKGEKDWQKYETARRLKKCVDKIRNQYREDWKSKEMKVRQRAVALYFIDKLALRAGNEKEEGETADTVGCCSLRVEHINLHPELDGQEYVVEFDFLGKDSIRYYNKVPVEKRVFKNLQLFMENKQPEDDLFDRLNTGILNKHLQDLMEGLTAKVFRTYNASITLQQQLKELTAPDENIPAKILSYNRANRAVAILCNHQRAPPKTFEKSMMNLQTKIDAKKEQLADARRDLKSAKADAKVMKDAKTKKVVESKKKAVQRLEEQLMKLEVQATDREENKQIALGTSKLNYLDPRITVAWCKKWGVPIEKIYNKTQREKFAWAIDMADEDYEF
Method in brief: (§4)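 Recombinant human topo I (2 units) relaxing pBR322 DNA (0.25 µg). Buffer: 10 mM Tris-HCl pH 7.9, 1 mM EDTA, 150 mM NaCl, 0.1% BSA, 0.1 mM spermidine, 5% glycerol. Inhibitor added in 10% DMSO; 30 min at 37 °C. Sarkosyl stop, 1% agarose/TAE gel, EtBr stain, relaxed DNA seen under UV.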

HL-60 = assay: Cytotoxicity against human HL60 cells by MTT assay; assay type: functional, cell-based
Method in brief: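 HL-60 human promyelocytic leukemia cells grown in RPMI 1640 with 10% FBS, penicillin and streptomycin at 37 °C under 5% CO2. Cells plated at 3 × 10^5 per well with a range of alkaloid concentrations. Compounds supplied as 10 mM PBS stocks and diluted into growth medium just before use. Survival read out by MTT.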

[2] = as §1; method in brief: as §2
DNA topoisomerase 1 = molecular target: T2, DNA topoisomerase 1 (Homo sapiens, UniProt P11387); assay: as §3; method in brief: as §4
T2 sequence (P11387 whole entry): T1 sequence (whole entry)

Row | SMILES | Activity (Homo sapiens) | Activity [1] | IC50 [2] | IC50 (DNA topoisomerase 1) | Activity (HL-60) | IC50 (HL-60)
1 | COC(=O)[C@H]1[C@H]2C[C@@H]3c4[nH]c5cc(OC)ccc5c4CCN3C[C@H]2C[C@@H](OC(=O)/C=C/c2cc(OC)c(OC)c(OC)c2)[C@@H]1OC | inactive | inactive | – | – | inactive | –
2 | COC(=O)[C@H]1[C@H]2C[C@@H]3c4[nH]c5ccccc5c4CCN3C[C@H]2CC(O)[C@@H]1O (stereo partly specified) | inactive | inactive | – | – | inactive | –
3 | COC(=O)[C@H]1[C@H]2C[C@@H]3c4[nH]c5ccccc5c4CCN3C[C@H]2CC[C@@H]1O | inactive | inactive | – | – | inactive | –
4 | CC[C@@]1(O)C(=O)OCc2c1cc1n(c2=O)Cc2cc3ccccc3nc2-1 [CAMPTOTHECIN] | – | – | > 1000 µM | – | – | 130 µM

Further lines, with some results ahead:

Row | Activity (Homo sapiens) | Activity [1] | IC50 [2] | IC50 (DNA topoisomerase 1) | SMILES | Activity (HL-60) | IC50 (HL-60)
5 | – | – | 40 µM | > 1000 µM | COc1cc([C@@H]2c3cc4c(cc3[C@@H](O[C@@H]3O[C@@H]5CO[C@@H](C)O[C@H]5[C@H](O)[C@H]3O)[C@H]3COC(=O)[C@H]23)OCO4)cc(OC)c1O [ETOPOSIDE] | – | 150 µM
6 | – | – | 175 µM | 40 µM | O=C(O)[C@H]1[C@H]2C[C@@H]3c4[nH]c5ccccc5c4CCN3C[C@H]2CC[C@@H]1O [ISORAUHIMBINIC ACID] | – | 125 µM
7 | – | – | 20 µM | 160 µM | COC(=O)[C@H]1[C@H]2C[C@@H]3c4[nH]c5cc(OC)ccc5c4CCN3C[C@H]2C[C@@H](OC(=O)c2cc(OC)c(OC)c(OC)c2)[C@@H]1OC [RESERPINE] | – | 67 µM
8 | inactive | inactive | 125 µM | 30 µM | COC(=O)[C@@H]1[C@H]2C[C@H]3c4[nH]c5ccccc5c4CCN3C[C@@H]2CC[C@@H]1O [YOHIMBINE] | inactive | 84 µM
